Data: publication PMC6568187 (Theranostics, 2019)

How the values were obtained:
[1] = test system: U87-MG cells; test: Organelle co-localization; type: cell-based; conditions: 20 µM, 37 °C, DMEM/F12 with 10% FBS pH 7.4
Method in brief: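 50,000 U87-MG cells were plated in chamber wells and adhered overnight. Then 20 μM test compound for 30 min, two PBS washes, organelle trackers (LysoTracker Green DND 26, MitoTracker Green FM, BODIPY FL C5-ceramide–BSA, ER Tracker Green), then NucBlue 10 min. Confocal imaging, 60x water objective. Lasers: 488 nm for organelle stains, 405 nm for nuclei, 633 nm for dye. Cells re-imaged after 24 h in FluoroBrite DMEM + 10% FBS; co-localization expressed as Pearson's R.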

[2] = in DMSO; λex 730 nm; used as standard; listed as ICG; cited from earlier work
[3] = Photostability under LED illumination; type: physicochemical; conditions: 780 nm LED
Method in brief: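 Solutions in 10 mM PBS pH 7.4, and in H2O with 1% DMSO, were left open to air and illuminated with a 780 nm LED. Dyes were used either equimolar (20 µM) or diluted to equal absorbance at 780 nm (1.7–2.7 µM). Absorbance at 780 nm was read every 10 min up to 60 min and plotted against time.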

[4] = Aggregation: concentration dependence of absorbance spectra; type: physicochemical; conditions: 1.25 - 20 µM in 10 mM pH 7.4 PBS buffer
[5] = test system: most cell lines; conditions: read-out: IC50 (cytotoxicity); cited from earlier work
[6] = In vivo biodistribution and clearance; conditions: normal CD-1 mice, 25 nmol intravenous, imaging 0.5-4 h
[7] = Photophysical properties; type: physicochemical; conditions: 10 mM PBS buffer pH 7.4
Method in brief: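 Dyes in 10 mM PBS pH 7.4, 1 cm cuvettes. Excitation 730 nm; integrated emission 740–900 nm, with maximum absorbance kept below 0.1. Quantum yield came from the gradient of integrated fluorescence vs absorbance over several concentrations, referenced to ICG in DMSO (Φ 0.13). Relative absorbance and fluorescence were compared at 5 µM in the same buffer.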

[8] = Solubility measurement by UV absorbance; type: physicochemical
Method in brief: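 DMSO stocks (100 mM) were diluted to 0–1000 μM in 10 mM PBS pH 7.4 with 1% DMSO; H2O and DMEM ± 10% FBS were also tested. Samples were shaken in the dark 6 h at room temperature (25 °C), equilibrated overnight and centrifuged at 600 x g for 15 min. Supernatant absorbance was read at 780 nm against blank, in triplicate.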

[9] = test system: U87-MG cells; test: Cytotoxicity assay; type: cell-based; conditions: read-out: IC50 (cytotoxicity), 72 h in the dark, AlamarBlue
Method in brief: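 U87-MG cells grown in DMEM with 10% FBS at 37 °C, 5% CO2, passaged at 70% confluency. Seeded at 5000 cells/well and left overnight. DMSO stocks (0.02 M) were diluted in protein-free hybridoma medium (PFHM-II) to final 0.01–80 μM, then incubated 72 h. AlamarBlue added for 2 h; fluorescence read at Ex/Em 560/590 nm. Viability = background-corrected signal vs full-viability control ×100; n=5, mean ± SD.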

Compound	localization after time 0.5 h [1]	localization after time 24 h [1]	Φ (fluorescence quantum yield) of the standard [2]	photostability ([3]; 1 h, A 2.7 µM, B 2 µM, 1 1.7 µM (same absorbance at 780 nm), 10 mM pH 7.4 PBS)	photodecomposition t1/2 ([3]; same absorbance at 780 nm, 10 mM pH 7.4 PBS buffer)	H-aggregation from absorbance spectra [4]	IC50 [5]	organ signal / excretion [6]	brightness (εmax x Φ) [7]	εmax [7]	λabs [7]	λem [7]	∆λ (Stokes' shift) [7]	relative brightness ([7]; relative to A)	Φ (fluorescence quantum yield) ([7]; λex 730 nm, standard A in DMSO)	solubility (soluble up to) ([8]; 10 mM pH 7.4 PBS buffer)	concentration at which it begins to aggregate ([8]; H2O)	solubility ([8]; in water, 25 °C)	IC50 [9]
CC1(C)C(/C=C/C=C/C=C/C=C2\N(CCCCS(=O)(=O)O)c3ccc4ccccc4c3C2(C)C)=[N+](CCCCS(=O)(=O)[O-])c2ccc3ccccc3c21 [compound A, indocyanine green]	golgi and ER	golgi and lysosome	0.13																
CC1(C)C(/C=C/C2=C(Cl)C(=C/C=C3\N(CCCCCC(=O)O)c4ccccc4C3(C)C)/CCC2)=[N+](CCCCCC(=O)O)c2ccccc21 [compound B]	mitochondria	mitochondria and lysosome		least stable and decomposed	< 10 min	blue-shifted shoulder	~20 µM	high signal in the liver and low signal in duodenum even after 4 h post-injection	3689	149940 cm^-1M^-1	775 nm	799 nm	24 nm	1.90	0.025	≥ 1 mM	100 µM	much less soluble	19.1 ± 1.01 µM
